Measured values published in the array DNA melting data of Ke et al. (doi:10.1101/2024.01.08.574731).

Assays:
[1] = folding enthalpy; higher = less favourable; fluorescence melt of hairpins on a sequencing array, two-state fit; details: sodium 0.088 M
Summary of the method: (§1)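 Melting temperature and folding enthalpy were obtained by bootstrapped two-state fitting. Fits used Cy3 fluorescence of library hairpins with annealed Cy3 and quencher oligos on a sequenced MiSeq flow cell, imaged in 50 mM Na-HEPES pH 8.0, 25 mM NaCl in 2.5 °C steps up to 60 °C and normalised to pre-quench Cy3 and control constructs. Four replicates were combined by inverse-variance weighting, and fitted temperatures were raised by 9.35 °C to match UV melts.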

[2] = melting temperature; fluorescence melt of hairpins on a sequencing array, two-state fit, raised by 9.35 °C to match UV melts; details: sodium 0.088 M
Summary of the method: as §1

Row | Sequence | folding enthalpy [1] | Tm [2]
1 | GGGACCGGAAACGACCCC (((..((....))..))) | -25.2 kcal/mol | 35.5 °C
2 | GGGACGGGAAACCGTTCC ((.((((....)))).)) | -35.2 kcal/mol | 57.2 °C
3 | GGGACGTCGAAAGACCCC (((..(((....)))))) | -18.4 kcal/mol | 41 °C
4 | GGGACTGGAAACAGTCTC (.(((((....))))).) | -20.6 kcal/mol | 51.7 °C
5 | GGGAGAACGAAAGTTCCC (((..(((....)))))) | -17.1 kcal/mol | 47.7 °C
6 | GGGAGACCGAAAGGTCCC (((..(((....)))))) | -12.8 kcal/mol | 53.2 °C
7 | GGGAGAGGAAACCCTCCC (((((.(....).))))) | -28.6 kcal/mol | 47.6 °C
8 | GGGAGAGGAAACTCCCCC (((.(((....))).))) | -17.8 kcal/mol | 49.4 °C
9 | GGGAGAGGAAACTCTCTC (.(((((....))))).) | -21.4 kcal/mol | 46.2 °C
10 | GGGAGCCGAAAGGCACCC (((.(((....))).))) | -29.5 kcal/mol | 67.1 °C
11 | GGGAGCGAAAGCTGCCCC ((((((....)))..))) | -12.6 kcal/mol | 58.1 °C
12 | GGGAGGCGAAAGCCACCC (((.(((....))).))) | -25.1 kcal/mol | 65.6 °C
13 | GGGAGGGAAACCTCCC ((((((....)))))) | -32 kcal/mol | 65.8 °C
14 | GGGAGGGGAAACCCTTCC ((.((((....)))).)) | -32.4 kcal/mol | 51.6 °C
15 | GGGAGGTCGAAAGACCCC (((..(((....)))))) | -14.4 kcal/mol | 54.5 °C
16 | GGGAGTCGAAAGACACCC (((.(((....))).))) | -30 kcal/mol | 56.9 °C
17 | GGGAGTGCGAAAGCACCC (((..(((....)))))) | -11.6 kcal/mol | 55.2 °C
18 | GGGAGTGGAAACATTCCC ((((.((....)).)))) | -33.5 kcal/mol | 48.2 °C
19 | GGGATAACGAAAGTTCCC (((..(((....)))))) | -26.7 kcal/mol | 42.4 °C
20 | GGGATACGAAAGTACCCC (((.(((....))).))) | -37.4 kcal/mol | 50.8 °C
21 | GGGATACGAAAGTAGCCC (((.(((....))).))) | -43.9 kcal/mol | 63.1 °C
22 | GGGATAGGAAACTACCCC (((.(((....))).))) | -23 kcal/mol | 38.7 °C
23 | GGGATAGGAAACTGTTCC ((.(.((....)).).)) | -16.5 kcal/mol | 28.6 °C

Row | Sequence | folding enthalpy [1] | Tm [2]
24 | GGGATCGAAAGATCCCCC ((((((....)))..))) | -10.2 kcal/mol | 68.2 °C
25 | GGGATCGAAAGATCGCCC ((((((....)))..))) | -15.3 kcal/mol | 47.2 °C
26 | GGGATCGAAAGATCTCCC ((((((....)))..))) | -14.1 kcal/mol | 47.2 °C
27 | GGGATCGAAAGATTGCCC ((((((....)))..))) | -14.6 kcal/mol | 32.6 °C
28 | GGGATCGAAAGATTTCCC ((((((....)))..))) | -19 kcal/mol | 32.3 °C
29 | GGGATGCGAAAGCACCC (((.(((....)))))) | -21.4 kcal/mol | 60 °C
30 | GGGATGGGAAACCGTTCC ((.(.((....)).).)) | -27 kcal/mol | 39.1 °C
31 | GGGATGGGAAACTATCCC (((((.(....).))))) | -30.5 kcal/mol | 49.8 °C
32 | GGGATTCGAAAGAACCC (((.(((....)))))) | -25.5 kcal/mol | 47.1 °C
33 | GGGCAATCGAAAGATCCC (((..(((....)))))) | -21.5 kcal/mol | 34 °C
34 | GGGCACCCGAAAGGGCCC (((..(((....)))))) | -36.7 kcal/mol | 58 °C
35 | GGGCACGAAAGTGGGCCC ((((((....)))..))) | -31.8 kcal/mol | 58.4 °C
36 | GGGCACGAAAGTGTTCCC ((((((....)))..))) | -17.7 kcal/mol | 46.1 °C
37 | GGGCACGCGAAAGCGCCC (((..(((....)))))) | -16.2 kcal/mol | 58.7 °C
38 | GGGCACGGAAACATGCCC (((((.(....).))))) | -37.6 kcal/mol | 51.5 °C
39 | GGGCACGGAAACGCGCCC ((((.((....)).)))) | -44 kcal/mol | 64.3 °C
40 | GGGCAGGGAAACCTGCTC (.(((((....))))).) | -20 kcal/mol | 59.6 °C
41 | GGGCAGGGAAACCTGTCC ((.((((....)))).)) | -43.9 kcal/mol | 57.1 °C
42 | GGGCATACGAAAGTACCC (((..(((....)))))) | -19.6 kcal/mol | 34.7 °C
43 | GGGCATGGAAACGTGCTC (.(((.(....).))).) | -20.8 kcal/mol | 45 °C
44 | GGGCCACGAAAGTGTCCC (((.(((....))).))) | -45.3 kcal/mol | 57.3 °C
45 | GGGCCAGCGAAAGCTCCC (((..(((....)))))) | -14.5 kcal/mol | 40.3 °C
46 | GGGCCAGGAAACTGGCTC (.(((((....))))).) | -16.1 kcal/mol | 61 °C

Row | Sequence | folding enthalpy [1] | Tm [2]
47 | GGGCCATCGAAAGATCCC (((..(((....)))))) | -16.4 kcal/mol | 31.6 °C
48 | GGGCCCGAAAGGGAACCC ((((((....)))..))) | -15.6 kcal/mol | 57.5 °C
49 | GGGCCCGAAAGGGCTCCC ((((((....)))..))) | -9.89 kcal/mol | 59.7 °C
50 | GGGCCCGAAAGGGGTCCC ((((((....)))..))) | -14.5 kcal/mol | 66.2 °C
51 | GGGCCCGAAAGGGTTCCC ((((((....)))..))) | -15.2 kcal/mol | 51.5 °C
52 | GGGCCCGGAAACAGGCCC (((((.(....).))))) | -34.2 kcal/mol | 59.1 °C
53 | GGGCCCTCGAAAGAGCCC (((..(((....)))))) | -23 kcal/mol | 48.1 °C
54 | GGGCCGCGAAAGCGACCC (((.(((....))).))) | -29.7 kcal/mol | 68.8 °C
55 | GGGCCGGGAAACCAGCCC ((((.((....)).)))) | -49.3 kcal/mol | 54.3 °C
56 | GGGCCGGGAAACCGGCTC (.(((((....))))).) | -15.4 kcal/mol | 66.8 °C
57 | GGGCCGTCGAAAGACCCC (((..(((....)))))) | -16.6 kcal/mol | 44.4 °C
58 | GGGCGCGAAAGCGGGCCC ((((((....)))..))) | -13.4 kcal/mol | 64.8 °C
59 | GGGCGCTCGAAAGAGCCC (((..(((....)))))) | -14 kcal/mol | 56.9 °C
60 | GGGCGGGGAAACCCGCTC (.(((((....))))).) | -15.2 kcal/mol | 64.7 °C
61 | GGGCGTACGAAAGTACCC (((..(((....)))))) | -17.4 kcal/mol | 50.2 °C
62 | GGGCGTCGAAAGACCCC (((.(((....)))))) | -37.1 kcal/mol | 58.9 °C
63 | GGGCGTGGAAACACGCTC (.(((((....))))).) | -14.5 kcal/mol | 62.4 °C
64 | GGGCTAGCGAAAGCTCCC (((..(((....)))))) | -15.1 kcal/mol | 38.8 °C
65 | GGGCTAGGAAACCAGCCC (((((.(....).))))) | -44.8 kcal/mol | 54.1 °C
66 | GGGCTAGGAAACTAACCC (((.(((....))).))) | -31.5 kcal/mol | 39.2 °C
67 | GGGCTCACGAAAGTGCCC (((..(((....)))))) | -21 kcal/mol | 51.9 °C
68 | GGGCTCCGAAAGGAACCC (((.(((....))).))) | -44.1 kcal/mol | 56.5 °C
69 | GGGCTCGAAAGAGCTCCC ((((((....)))..))) | -10.6 kcal/mol | 50 °C

Row | Sequence | folding enthalpy [1] | Tm [2]
70 | GGGCTCGAAAGAGGCCCC ((((((....)))..))) | -12.3 kcal/mol | 67 °C
71 | GGGCTGGGAAACCAACCC (((.(((....))).))) | -30 kcal/mol | 49 °C
72 | GGGCTGGGAAACCGGTCC ((.(.((....)).).)) | -44.6 kcal/mol | 49.2 °C
73 | GGGCTGGGAAACTGGCCC ((((..(....)..)))) | -48.3 kcal/mol | 54.3 °C
74 | GGGCTTACGAAAGTACCC (((..(((....)))))) | -20.9 kcal/mol | 34.4 °C
75 | GGGCTTGAAAAAGCCC ((((((....)))))) | -35.8 kcal/mol | 68.1 °C
76 | GGGCTTGGAAACGAGCCC (((((.(....).))))) | -51.4 kcal/mol | 59.2 °C
77 | GGGGAACGAAAGTTACCC (((.(((....))).))) | -47.9 kcal/mol | 60.6 °C
78 | GGGGAACGAAAGTTGCCC (((.(((....))).))) | -39.1 kcal/mol | 64 °C
79 | GGGGAATCGAAAGATCCC (((..(((....)))))) | -22.5 kcal/mol | 49.1 °C
80 | GGGGACGAAAGTCAACCC ((((((....)))..))) | -17.6 kcal/mol | 49 °C
81 | GGGGACGAAAGTCGGCCC ((((((....)))..))) | -27.2 kcal/mol | 56.4 °C
82 | GGGGACGGAAACACCCCC ((((..(....)..)))) | -22.6 kcal/mol | 34.8 °C
83 | GGGGACGGAAACGTCTCC ((.((((....)))).)) | -27.5 kcal/mol | 57.2 °C
84 | GGGGACGGAAACGTTCCC (((.(((....))).))) | -43.9 kcal/mol | 61.4 °C
85 | GGGGAGGAAACTCCCC ((((((....)))))) | -36.9 kcal/mol | 66.3 °C
86 | GGGGAGGGAAACCTTCCC (((.(((....))).))) | -33 kcal/mol | 53.4 °C
87 | GGGGATCGAAAGATTCCC (((.(((....))).))) | -53.6 kcal/mol | 57.5 °C
88 | GGGGATGGAAACACCCCC ((((.((....)).)))) | -26.4 kcal/mol | 49 °C
89 | GGGGATGGAAACATTCCC (((.(((....))).))) | -40.9 kcal/mol | 51.6 °C
90 | GGGGCCGAAAGGCCGCCC ((((((....)))..))) | -9.69 kcal/mol | 56.9 °C
